Assay results published in ChEMBL document CHEMBL1124846, “Synthesis, antiproliferative, and antiviral activity of certain 4-substituted and 4,5-disubstituted 7-[(1,3-dihydroxy-2-propoxy)methyl]pyrrolo[2,3-d]pyrimidines” (J Med Chem, 1990).
Where “and” joins values, the source holds several entries; their conditions need not be identical. Equal values may be shown once.

How the values were obtained:
Human alphaherpesvirus 1 [1] = test: Inhibition of herpes simplex virus (HSV-1) in yield reduction assay; type: functional, organism-based
Human betaherpesvirus 5 = test: Inhibition of human cytomegalovirus (HCMV) in plaque reduction assay; type: functional, organism-based
Method in brief: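 HCMV Towne strain (plaque-purified P0) plaque reduction in HFF monolayers in MEM(E) with 10% FBS. Inoculum held about 50 PFU, with compound dissolved in the overlay medium. IC50 came from linear regression of percent inhibition against log concentration, with ganciclovir or acyclovir positive controls in every set; two to five experiments.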

[2] = Cytotoxic activity against BSC cells; type: cell-based; conditions: Cercopithecidae
Method in brief: (§1)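 Cytotoxicity was scored visually in uninfected HFF or BSC-1 monolayers within the plaque-reduction assays. Drug-induced cytopathology was read at 35- and 60-fold magnification on a 0 to 4+ scale on the day plaques were stained and counted.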

Human alphaherpesvirus 1 [3] = test: Inhibition of herpes simplex virus (HSV-1) in plaque reduction assay; type: functional, organism-based
Method in brief: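 HSV-1 S-148 strain plaque reduction in BSC-1 monkey kidney monolayers, with about 100 PFU inoculum and compound dissolved in the overlay medium. IC50 came from linear regression of percent inhibition against log concentration, with a positive control in each set.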

Neoplastic cell line = test: Cytotoxic activity against KB cells.; type: cell-based; conditions: Homo sapiens
Method in brief: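 KB cells (human oral epidermoid carcinoma) grown in MEM(H) with 5% FBS. Compound effect on incorporation of radiolabelled precursors into DNA, RNA and protein was measured. IC50s came from linear regression of percent inhibition against log concentration, and the three IC50s were averaged.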

L1210 [4] = test: In vitro inhibition of L1210 cell growth.; type: functional, Mus musculus; design: concentration or dose not given beside the values
Method in brief: (§2)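 Murine L1210 leukemia cells in static suspension culture in Fischer's medium with compound for 4 days. Growth rate is the ratio of control to treated population doubling time; where the rate changed, the final rate was used. IC50 is the concentration giving 50% of control growth rate; single-concentration value at 100 μM.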

[5] = Cytotoxic activity against HFF cells.; type: cell-based; conditions: Homo sapiens; method in brief: as §1
L1210 [6] = test: In vitro inhibition of L1210 cell growth to half of the control rate; type: functional, cell-based; conditions: Mus musculus; method in brief: as §2

Compound	IC90 (Human alphaherpesvirus 1 [1]) [µM]	IC50 (Human betaherpesvirus 5)	IC50 [2] [µM]	IC50 (Human alphaherpesvirus 1 [3]) [µM]	IC50 (Neoplastic cell line) [µM]	IC50 (Human betaherpesvirus 5; Human betaherpesvirus 5) [µM]	Activity (L1210 [4]) [%]	IC50 [5] [µM]	IC50 (L1210 [6]) [µM]
Nc1nc2c(ncn2COCCO)c(=O)[nH]1 [ACYCLOVIR]	7	63 µM	> 100	4	> 100				
CCNc1ncnc2c1c(Br)cn2COC(CO)CO			> 100	> 100		> 100	95	> 100	
OCC(CO)OCn1cc(I)c2c(NO)ncnc21		18 µM and 3.2 µM		30			11	> 100	39
Nc1ncnc2c1ccn2COC(CO)CO			> 100	> 100		> 100	106	> 100	
